In the library only some 1% were active in any assay of this set; here they are far more common.
PvdQ acylase – blocks Pseudomonas aeruginosa PvdQ acylase activity | 0.063% of 340,000 active | purified PvdQ acylase, fluorescence plate reader | inhibition, % at 10 µM; in the data active = inhibition above about 30%, passing the limit was not always enough;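 also: 0% = vehicle neutral wells and 100% = reference inhibitor wells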
ERp5 inh – blocks human ERp5 reductase activity on insulin; ERp5 insulin aggregation, absorbance 650 nm, 90 min; inhibition, % at 9.99 µM; 0.05% of 350,000 active; AID 651711;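 active = mean replicate inhibition above about 25%, with every replicate also reaching it, limit read from the data, passing the limit was not always enough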
Target sequence (Q15084 whole entry, looked up): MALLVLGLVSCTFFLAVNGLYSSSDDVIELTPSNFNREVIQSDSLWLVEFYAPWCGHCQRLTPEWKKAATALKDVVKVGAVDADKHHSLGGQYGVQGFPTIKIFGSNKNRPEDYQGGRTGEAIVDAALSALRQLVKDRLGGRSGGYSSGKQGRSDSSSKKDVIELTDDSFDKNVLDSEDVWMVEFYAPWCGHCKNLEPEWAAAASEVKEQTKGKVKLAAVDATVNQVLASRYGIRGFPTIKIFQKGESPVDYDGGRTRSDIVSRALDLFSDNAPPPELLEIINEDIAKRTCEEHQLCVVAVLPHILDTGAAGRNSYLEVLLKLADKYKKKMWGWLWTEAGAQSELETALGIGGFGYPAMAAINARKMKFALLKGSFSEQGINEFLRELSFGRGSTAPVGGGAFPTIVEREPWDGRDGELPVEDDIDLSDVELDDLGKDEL
IMP-1 inh-1 – blocks Pseudomonas aeruginosa IMP-1 metallo-beta-lactamase. inhibition, % at 5.6 µM. 0.45% of 290,000 active. purified IMP-1, nitrocefin hydrolysis, epi-absorbance fluorescence;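 active = inhibition above the mean plus 3 SD of all compounds in the same screening run, cut at about 4.5% in these data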;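 also: 0% = IMP-1 with DMSO and 100% = DMSO wells lacking enzyme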
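system = purified recombinant IMP-1 beta-lactamase | amount = 0.2 nM IMP-1, as dispensed | medium = HEPES buffer pH 7.1 with ZnSO4 and Brij 35 | times = 25 °C, 15 min preincubation, 25 min reaction | detection = plate fluorescence quenching by hydrolysis product, ex 480/em 530 nm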
PDI inh – PDI (human) enzyme inhibition; AID 588391; inhibition, % at 10 µM; PDI insulin aggregation turbidity, A650, 90 min; 0.052% of 350,000 active; P07237;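 active = mean inhibition across replicates of 30% or more, whatever share of single replicates reach that level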
VIM-2 inh – inhibitors of Pseudomonas aeruginosa VIM-2 metallo-beta-lactamase; inhibition, % at 5.6 µM; purified VIM-2, nitrocefin hydrolysis, epi-absorbance fluorescence; 0.89% of 290,000 active;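 active = inhibition above the mean of all tested compounds plus 3 SD, cutoff set per screening run, cut at about 7.5% in these data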;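 also: red hydrolysis product quenches plate fluorescence so inhibitors raise well fluorescence; 0% = enzyme with DMSO and 100% = DMSO without enzyme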
PglD inh – inhibitors of Campylobacter jejuni PglD acetyltransferase; purified PglD enzyme, DTNB colorimetric CoA detection; inhibition, % at 12.5 µM; 0.098% of 360,000 active; AID 602405; in the data active = inhibition above about 16%, passing the limit was not always enough
IMP-1 inh-2 – blocks IMP-1 metallo-beta-lactamase in VIM-2 selectivity screen; shares compounds with VIM-2 inh; inhibition, % at 5.6 µM; purified IMP-1, nitrocefin hydrolysis, epi-absorbance fluorescence; 1,300 tested, under 10 active; call rule not given here;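 also: 0% = enzyme with vehicle and 100% = vehicle without enzyme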
VIM-2 FRET inh – counter-screen for VIM-2 inhibitors: epi-absorbance artifacts via FRET; shares compounds with VIM-2 inh; inhibition, % at 5.6 µM; 23% of 1,300 active; purified VIM-2, CCF2 FRET substrate hydrolysis;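 active = inhibition above the mean of all tested compounds plus 3 SD, cut at about 19% in these data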;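 also: 0% = VIM-2 plus DMSO and 100% = no enzyme wells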
TEM-1 counter – TEM-1 inhibition, counter-screen for VIM-2 inhibitors | Purified TEM-1, nitrocefin hydrolysis, epi-absorbance fluorescence | inhibition, % at 5.6 µM | shares compounds with VIM-2 inh | 3% of 1,300 active;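 active = inhibition above that campaign's mean inhibition plus 3 SD, cut at about 0.46% in these data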;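 also: 0% = TEM-1 with DMSO and 100% = TEM-1 with 100 µM potassium clavulanate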
Target sequence (P62593 whole entry, looked up): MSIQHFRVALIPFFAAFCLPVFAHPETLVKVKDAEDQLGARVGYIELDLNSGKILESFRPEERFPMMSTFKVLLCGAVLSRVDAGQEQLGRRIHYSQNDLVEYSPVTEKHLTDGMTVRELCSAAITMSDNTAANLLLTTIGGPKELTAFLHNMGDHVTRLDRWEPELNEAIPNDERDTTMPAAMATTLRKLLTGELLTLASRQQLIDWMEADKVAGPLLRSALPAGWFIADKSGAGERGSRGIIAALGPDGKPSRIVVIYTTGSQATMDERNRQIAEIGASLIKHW
VIM-2 confirm 2 – confirmation of P. aeruginosa VIM-2 metallo-beta-lactamase inhibitors; purified VIM-2, nitrocefin hydrolysis, epi-absorbance; inhibition, % at 5.6 µM; 96% of 1,300 active; AID 2187; shares compounds with VIM-2 inh;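 active = inhibition of the VIM-2 beta-lactamase enzyme above about 11% from the earlier first-round screen, limit read from the data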;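 also: 0% = VIM-2 with DMSO and 100% = buffer wells without enzyme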
* = called active by the depositor; / = not tested or not shown.

SMILES | PvdQ acylase | ERp5 inh | IMP-1 inh-1 | PDI inh | VIM-2 inh | PglD inh | IMP-1 inh-2 | VIM-2 FRET inh | TEM-1 counter | VIM-2 confirm 2
COCC(=O)N1CC2(CN(C(=O)c3cccnc3)C2)c2c([nH]c3cc(OC)ccc23)[C@@H]1CO | / | 1.8 | / | / | / | / | / | / | / | /
CCn1cc(C(=O)NCCCN(C)C)c(=O)c2cc(F)c(N3CCN(C)CC3)cc21 | -7.7 | 14.9 | -6.9 | -2.8 | 21.4* | 1.5 | -3.0 | 4.4 | -5.2 | 36.4*
Clc1ccc(-c2ccc(CNCc3ccccn3)o2)cc1 | -8.8 | -0.4 | -2.5 | -7.6 | 24.2* | 5.5 | -3.1 | -18.8 | -5.7 | 42.3*
COc1ccc(OC)c(C2/C(=C(/O)c3ccc(C)cc3)C(=O)C(=O)N2Cc2ccco2)c1 (stereo unspecified) | -8.1 | / | -2.3 | 4.6 | 21.2* | / | -2.7 | 55.5* | -5.5 | 45.1*
COc1ccc(OC)c(Nc2c3c(nc4ccccc24)CCC3)c1 | -1.8 | 0.9 | -0.9 | -0.6 | 12.7* | -6.4 | -2.8 | -4.9 | -5.1 | 19.9*
COc1ccc(S(=O)(=O)Nc2cccc3c2O[C@@H](CN(C)Cc2ccc(C(=O)Nc4ccccc4N)cc2)[C@@H](C)CN([C@@H](C)CO)C3=O)cc1 | / | 4.7 | / | / | / | -3.2 | / | / | / | /
CC(Oc1ccc2c3c(c(=O)oc2c1)CCCC3)C(=O)NCCCn1ccnc1 (stereo unspecified) | -13.7 | 4.2 | -3.8 | 2.2 | 23.3* | 2.9 | -3.5 | -6.0 | -5.9 | 40.4*
CCc1n[nH]c(=S)n1/N=C/C(C)=C\c1ccccc1 | -16.9 | -2.5 | -2.2 | -5.5 | 57.3* | -3.0 | -4.4 | 83.2* | -10.1 | 70.3*
Oc1ccc(-c2n[nH]c(=S)n2-c2ccc3c(c2)OCCO3)cc1 | 2.7 | 5.0 | -1.4 | 10.2 | 13.9* | / | -2.2 | 32.6* | -7.6 | 20.1*
CC(=O)Nc1cccc(-c2nnc(SCC(=O)n3c4c(c5ccccc53)CCCC4)n2C)c1 | -1.9 | / | -1.9 | 6.6 | 15.5* | -6.3 | -3.9 | 9.4 | -8.9 | 4.6
CCN(CC)CCCNC(=O)C1CCN(c2ncnc3c2sc2cccc(F)c23)CC1 | -4.6 | 3.7 | 1.7 | -4.8 | 26.6* | -2.4 | -0.5 | 9.9 | -6.0 | 38.8*
Cc1cc(NCCCN)nc(-c2ccccc2O)n1 | -5.2 | / | -4.2 | 4.4 | 36.3* | 4.2 | -3.4 | -0.7 | -7.1 | 53.7*
COc1ccccc1NC(=O)Cn1nnc(C(=O)NCc2ccc3c(c2)OCO3)c1N | -5.8 | 0.7 | -1.5 | 9.7 | -2.2 | 4.9 | / | / | / | /
O=C(c1ccncc1)N1CC(=O)N2[C@H](CO)[C@H](c3ccc(-c4ccccc4F)cc3)[C@H]2C1 | / | 3.7 | / | / | / | / | / | / | / | /
CCCCn1c(-c2sccc2C)n[nH]c1=S | -1.5 | 2.7 | -1.7 | -1.0 | 38.9* | / | -2.0 | 67.0* | -8.2 | 50.1*
CC(=O)Nc1ccc(NC(=O)CSc2nc3nc(-c4cccs4)cc(C(F)(F)F)c3c(=O)[nH]2)cc1 | 4.1 | -1.0 | -3.0 | -2.7 | -1.5 | / | / | / | / | /
Cc1cc(OCC(=O)NCCCn2ccnc2)c2c(C)c(C)c(=O)oc2c1 | -6.4 | 7.9 | -2.4 | -0.6 | 79.8* | -4.8 | -3.5 | -3.2 | -8.7 | 85.0*
CCN1CCN(C(=O)CCn2c(=O)c3cccn3c3cccnc32)CC1 | 2.5 | -1.7 | -3.1 | 4.2 | 17.3* | -8.3 | -2.2 | 2.5 | -4.3 | 25.2*
Cc1ccc2cccc(NC3OC(=O)c4ccccc43)c2n1 (stereo unspecified) | 2.3 | / | -1.1 | 2.2 | 13.9* | / | -3.5 | -3.4 | -6.8 | 4.5
c1ccc(-c2noc(-c3ccco3)n2)nc1 | -10.3 | / | -0.2 | 5.4 | -4.6 | 3.2 | / | / | / | /
Cc1ccc2oc(=O)c3cc(C(=O)NCCCN4C(C)CCCC4C)sc3c2c1 (stereo unspecified) | -14.4 | 3.1 | 1.1 | 12.7 | 12.3* | 6.2 | -2.8 | 3.2 | -10.0 | 16.5*
S=c1[nH]nc(-c2ccc3ncccc3c2)n1-c1ccc2c(c1)OCCO2 | -0.2 | 7.8 | -0.5 | 0.0 | 26.5* | / | -2.3 | 51.8* | -5.7 | 33.2*
CCN1CCN(CCCNC(=O)c2cc3c(=O)oc4ccc(C)cc4c3s2)CC1 | -15.3 | -1.1 | -0.5 | -5.2 | 12.7* | -0.8 | -3.6 | -0.2 | -11.4 | 18.6*
CN(C)/C=C1/N=C(c2ccccc2)OC1=O | 3.9 | / | 0.6 | 18.2 | -2.5 | -1.5 | / | / | / | /
O=S(=O)(c1ccccc1)N1CC[C@@H]2[C@H]1c1cc(C#CC3CCCCC3)ccc1N[C@@H]2CO | / | -1.1 | / | / | / | / | / | / | / | /
SMILES | PvdQ acylase | ERp5 inh | IMP-1 inh-1 | PDI inh | VIM-2 inh | PglD inh | IMP-1 inh-2 | VIM-2 FRET inh | TEM-1 counter | VIM-2 confirm 2
CC/C(=N\NC(=O)c1cccnc1)c1ccc2c(c1)OCCO2 | -14.7 | 0.6 | -4.0 | 2.0 | 45.7* | 4.1 | -3.9 | -2.5 | -4.8 | 1.2
O=C(COc1ccc2c3c(c(=O)oc2c1)CCCC3)NCCCn1ccnc1 | 5.9 | 1.6 | -1.3 | 1.0 | 29.6* | -2.5 | -1.2 | -4.7 | 1.4* | 41.4*
COc1cc(Nc2c3c(nc4ccccc24)CCC3)cc(OC)c1OC | -13.7 | 4.2 | -1.8 | -11.0 | 1.5 | -0.8 | / | / | / | /
CCOc1cc2nc(-c3ccc(OC)c(OC)c3)nc(NCCCN3CCOCC3)c2cc1OC | -7.5 | / | 0.3 | -6.5 | 26.2* | -10.7 | -3.7 | 3.2 | -6.8 | 49.3*
CN(C)c1cc(Nc2cccc(O)c2)c([N+](=O)[O-])c2nonc12 | -18.9 | -3.2 | -3.2 | 4.9 | 2.1 | 3.2 | / | / | / | /
Cc1cc(C)n2c(Br)c(CSc3nc4ccccc4s3)nc2n1 | -2.3 | / | -1.6 | 10.4 | 23.2* | -2.5 | -3.2 | 68.9* | -6.1 | 47.4*
O=C(COc1ccc2c(-c3ccccc3)cc(=O)oc2c1)NCCCn1ccnc1 | 2.4 | -1.7 | -0.3 | / | 3.0 | -0.2 | / | / | / | /
C(#Cc1ccccc1)C[N+]1(CC#Cc2ccccc2)CCCC1 | -2.1 | -0.3 | -4.7 | 12.8 | -0.5 | -7.9 | / | / | / | /
O=C(C[C@H]1CC[C@@H](NS(=O)(=O)c2ccccc2)[C@@H](CO)O1)N1CCC(Cc2ccccc2)CC1 | / | 2.7 | / | / | / | / | / | / | / | /
CO[C@@H]1CN(C)C(=O)c2cc(NS(=O)(=O)c3ccccc3)ccc2OC[C@H](C)N(C(=O)NC(C)C)C[C@@H]1C | / | -2.3 | / | / | / | 0.5 | / | / | / | /
C[C@H](CO)N1C[C@H](C)[C@H](CN(C)C(=O)NC2CCCCC2)OCCCC[C@H](C)Oc2ccc(NS(C)(=O)=O)cc2C1=O | / | / | / | / | / | 0.6 | / | / | / | /
O=C(NCC[C@@H]1CC[C@H](NC(=O)C2CCC2)[C@H](CO)O1)c1cc(Cl)cc(Cl)c1 | / | 14.6 | / | / | / | 0.7 | / | / | / | /

Screening data (PubChem BioAssay)
